# Assay outcomes (PubChem)
# ARNT TACC3 PPI = disruptors of ARNT/TACC3 protein interaction, primary screen, biochemical, AlphaScreen, single concentration; Transforming acidic coiled-coil-containing protein 3 (Homo sapiens), Q9Y6A5; AlphaScreen His-ARNT PAS-B/GST-TACC3 binding, luminescence; TACC3 fragment carries E629A point mutation; inhibition, % at 9.99 µM; actives 0.66% (n = 390,000); AID 623870, 2012;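 active = mean inhibition of replicates at least 50% and at least half of replicates each reaching 50%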;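 note: 0% = complete ARNT plus TACC3 wells and 100% = ARNT alone without TACC3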
# CAL PDZ FP-1 = CAL PDZ peptide-binding inhibitors, primary screen, biochemical, fluorescence polarization, Cer-tagged CAL PDZ, HTS | Golgi-associated PDZ and coiled-coil motif-containing protein (Homo sapiens), Q9HD26 | purified CAL PDZ, TMR-peptide fluorescence polarization, 1 h | inhibition, % at 20 µM | actives 0.02% (n = 330,000) | AID 504414, 2011;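 active = highest replicate inhibition of at least 40%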;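 note: plate controls were DMSO neutral control wells for no effect and unlabeled competitor peptide control wells for full effect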
#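 System: tagged CAL PDZ domain. Schedule: 1 h room-temperature incubation prior to read. Signal: fluorescence polarization (mP). Measure: percent inhibition from loss of millipolarization.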
# miR-122 sensor = miR-122 Renilla sensor signal increase in Huh7, primary screen, miR-122 inhibitor project, cell-based, single point, plate reader. activation (reporter increase), % at 12.5 µM. actives 0.3% (n = 340,000). Huh7 miR-122 Renilla luciferase sensor, 48 h; neutral wells = 0, positive control = 100. AID 602342, 2012;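 active = mean replicate activation score at least 90 and every replicate individually at or above 90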;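 note: higher luciferase means less miR-122 activity so hits act as miR-122 inhibitors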
# SR-BI DiI-HDL act = activators of SR-BI mediated DiI-HDL uptake, primary screen, ldlA[mSR-BI] CHO cells, DiI fluorescence; 3 h; 100 = double the neutral-control signal; activation, % at 12.5 µM; actives 0.096% (n = 320,000); AID 504775, 2011;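 active = mean replicate activation of at least 60% and every replicate at or above 60%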;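 note: 0% = median plate neutral-control signal and 100% = twice that signal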
#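 System: CHO ldlA[mSR-BI] cells / Medium: HEPES-buffered (25 mM, pH 7.4) F12 plus 0.5% BSA / Probe or stimulus: labelled HDL, 10 µg/mL / Doses: single compound concentration, delivered by pin transfer / Schedule: 3 h, 37 °C / Measured by: DiI fluorescence, bottom read / Measure: cell-associated DiI fluorescence as measure of HDL uptake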
# CAL PDZ FP-2 = untagged CAL PDZ binding inhibitors, primary screen, biochemical, fluorescence polarization, HTS; Golgi-associated PDZ and coiled-coil motif-containing protein (Homo sapiens), Q9HD26; purified CAL PDZ, TMR-peptide fluorescence polarization, 1 h; inhibition, % at 24.9 µM; actives 0.92% (n = 300,000);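 active = mean inhibition of at least 30% with at least half of replicates also reaching 30%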;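 note: 0% = DMSO neutral control and 100% = excess unlabeled competitor peptide PRC23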
# SR-BI HDL uptake = inhibitors of SR-BI mediated HDL lipid uptake, primary screen, ldlA[mSR-BI] cells, fluorescence, single point. inhibition, % at 12.5 µM. ldlA[mSR-BI] CHO cells, DiI-HDL uptake fluorescence, 3 h. AID 488896, 2010. actives 0.96% (n = 320,000). Scavenger receptor class B member 1 (Mus musculus), Q61009;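 active = mean replicate inhibition of at least 70% and a set share of replicates each scoring 70 or more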;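 note: 0% = median of neutral control wells and 100% = median of positive control wells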
# Target sequence (Q61009 whole entry, looked up): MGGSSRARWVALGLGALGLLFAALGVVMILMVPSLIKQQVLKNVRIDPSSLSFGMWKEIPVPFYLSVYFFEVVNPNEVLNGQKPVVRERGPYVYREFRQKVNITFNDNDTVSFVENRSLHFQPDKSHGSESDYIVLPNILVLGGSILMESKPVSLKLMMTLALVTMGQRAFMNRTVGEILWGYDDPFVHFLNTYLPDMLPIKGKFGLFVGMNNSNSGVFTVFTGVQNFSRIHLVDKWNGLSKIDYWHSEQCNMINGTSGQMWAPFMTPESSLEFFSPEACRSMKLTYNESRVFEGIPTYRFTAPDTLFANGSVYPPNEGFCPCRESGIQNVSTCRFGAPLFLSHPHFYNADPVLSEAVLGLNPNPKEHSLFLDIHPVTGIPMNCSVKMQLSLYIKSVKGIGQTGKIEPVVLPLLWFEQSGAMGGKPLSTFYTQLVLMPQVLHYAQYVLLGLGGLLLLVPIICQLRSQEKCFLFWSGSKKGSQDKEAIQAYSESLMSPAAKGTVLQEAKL
# An asterisk follows results filed as active; x = no result shown; [ ] = dose if it differs, or a comment. Rows were chosen to be rich in hits. Some 2.1% of all compounds tested hit in one or more screens of this group.
SMILES,ARNT TACC3 PPI,CAL PDZ FP-1,miR-122 sensor,SR-BI DiI-HDL act,CAL PDZ FP-2,SR-BI HDL uptake
CCCCn1c(NC(=O)c2ccc(Br)o2)c(S(=O)(=O)c2ccccc2)c2nc3ccccc3nc21,21,-2,165*,15,x,-15
CCOc1cc(NC(=O)C2CC2)c(OCC)cc1NC(=O)c1ccccc1OCC,-1,-1,1,-72,-2,72*
CO[C@@H](CN(C)C(=O)c1ccccc1F)[C@@H](C)CN([C@@H](C)CO)S(=O)(=O)c1ccccc1,-6,x,x,x,x,x
C[C@H](CO)N1C[C@H](C)[C@H](CN(C)Cc2ccc(C(=O)Nc3ccccc3N)cc2)Oc2ccc(NC(=O)CCC(F)(F)F)cc2CC1=O,5,x,98*[16.7 µM],x,x,x
Nc1ccc(N=Nc2ccccc2)c2cccnc12,13,x,-14,-69,-2,69
CCN(CC)c1ccc(/C=N/Nc2nc3ccccc3[nH]2)c(O)c1,11,2,x,-114,-1,114*
O=C(N/N=C/c1ccc2nccnc2c1)c1ccncc1,15,-6,x,355*,x,-355
CCOc1ccc(NC(=O)/C(C#N)=C\c2ccc(N3CCCC3)c(C)c2)cc1,-5,-1,x,-101,-2,101*
C[C@@H]1CCCCO[C@H](CN(C)C(=O)NC2CCCCC2)[C@H](C)CN([C@H](C)CO)C(=O)c2cc(NS(C)(=O)=O)ccc2O1,2,x,-2[16.7 µM],x,x,x
CCCC(=O)Nc1ccc(C(=O)Nc2cccc(OC)c2)cc1,-3,0,x,-74,2,74*
CC(Oc1ccc(Cl)cc1C(N)=O)C(=O)N1CCc2ccccc21 (stereo not drawn),-5,1,-5,-21,73*,21
C[C@H](CO)N1C[C@H](C)[C@@H](CN(C)C(=O)C2CC2)Oc2ncc(C#CC3(O)CCCC3)cc2C1=O,x,x,-3[16.7 µM],x,x,x
CC(=O)N(C)C[C@H]1Oc2ncc(-c3ccccc3F)cc2C(=O)N([C@@H](C)CO)C[C@@H]1C,-2,x,-2[16.7 µM],x,x,x
CCOc1ccc(C(=O)Nc2cccc(-c3nc4cccnc4o3)c2)cc1Cl,-18,x,36,-83,-3,83*
COc1ccc(/C(C)=N/N2C(=O)c3ccccc3NC2c2ccc(O)c(OC)c2)cc1 (stereo not drawn),-1,-5,7,-4,0,4
C[C@H]1CN([C@@H](C)CO)C(=O)Cc2cc(NC(=O)Nc3ccc4c(c3)OCO4)ccc2O[C@@H]1CN(C)Cc1ccc(-c2ccccc2)cc1,-3,x,-13[16.7 µM],x,x,x
Cc1nc(C)c(-c2nnc(-c3ccc(C(C)(C)C)cc3)o2)cc1C(=O)NN,-3,-1,x,-81,-2,81*
COc1cccc(-c2nc(CS(=O)(=O)CC(=O)N3CCN(C)CC3)c(C)o2)c1,-3,0,x,24,0,-24
COc1ccc(S(=O)(=O)N(CCc2ccccc2)CC(=O)N2CCOCC2)cc1,17,-1,125*,17,-4,-17
COCCn1c(=NC(=O)/C=C/c2cccs2)sc2cc(NC(C)=O)ccc21,-6,0,13,-72,-7,72*
CCCNc1nc2ccccc2c(=O)[nH]1,-3,-1,-7,8,7,-8
CC(=O)Nc1ccc(S(=O)(=O)NCCC(=O)Nc2cc(C)ccn2)cc1,-3,-1,x,14,30*,-14
CCCNC(=O)C[C@H]1CC[C@@H]2[C@@H](COc3ccc(NC(=O)c4cccc(OC)c4)cc3C(=O)N2C)O1,-6,x,6[16.7 µM],x,x,x
NCC[C@H]1CC[C@@H](NC(=O)Cc2ccncc2)[C@@H](CO)O1,-4,x,x,x,x,x
CO[C@H]1CN(C)C(=O)c2ccc(NS(C)(=O)=O)cc2OC[C@H](C)N(CCC(F)(F)F)C[C@H]1C,13,x,x,x,x,x
SMILES,ARNT TACC3 PPI,CAL PDZ FP-1,miR-122 sensor,SR-BI DiI-HDL act,CAL PDZ FP-2,SR-BI HDL uptake
COc1ccc(C(=O)CSC2=C(C#N)C3(CCCCC3)C(C#N)=C(N)N2)cc1,6,-1,11,-72,x,72*
COc1ccccc1N1CCN(C(=O)c2cc(-c3ccccc3)on2)CC1,-1,-1,1,-6,-1,6
Cc1noc(C)c1S(=O)(=O)N(CC(=O)NCc1ccc(F)cc1)c1ccc(C(C)C)cc1,-5,-3,0,35,44*,-35
CC1=CC(=C(C#N)c2nc3ccccc3s2)C=C(C)N1Cc1ccco1,-14,-1,x,-109,-3,109*
COCCNC(=O)c1onc(CSc2ccc(F)cc2)c1C(=O)NCCOC,x,-1,1,2,31*,-2
Cc1ccccc1NC(=O)CCCn1nc(C)c2c(C)n(-c3ccccc3)nc2c1=O,-5,-1,-4,-8,30*,8
CN(C)c1ccc(C=C2C(=O)OC(C)(C)OC2=O)cc1,-13,-1,4,7,-5,-7
O=C(NNC(=S)NC1CCCCC1)c1ccc2c(c1)OCO2,x,-2,106*,15,-5,-15
O=C(NCCCN1CCCC1=O)c1cc2nc(-c3ccco3)cc(C(F)(F)F)n2n1,1,0,-1,-11,58*,11
O=C(/C=C\c1ccc2c(c1)OCO2)CC1(O)C(=O)Nc2ccccc21 (stereo not drawn),-5,x,4,8,89*,-8
Cc1ccc(S(=O)(=O)N(C)C[C@H]2Oc3ccc(NS(=O)(=O)c4cn(C)cn4)cc3C(=O)N([C@@H](C)CO)C[C@H]2C)cc1,x,x,-2[16.7 µM],x,x,x
C/C=C/c1ccc([C@H]2[C@H](CO)N(C(=O)CC)[C@H]2CNC(=O)CC2CC2)cc1,x,x,-7[16.7 µM],x,x,x
Cc1noc(C)c1NC(=O)Nc1ccc2c(c1)C(=O)N([C@@H](C)CO)C[C@@H](C)[C@@H](CN(C)C(=O)Nc1ccc3c(c1)OCO3)OCCCC[C@@H](C)O2,2,x,4[16.7 µM],x,x,x
COc1cccc(/C=N/NC(=O)C[n+]2ccccc2)c1O,67*,0,x,3,-5,-3
CC(C)C(=O)Nc1cccc(C(=O)N2CCCCC2C)c1 (stereo not drawn),-9,-3,7,7,-2,-7
CO[C@H]1CN(C)C(=O)c2cc(NS(=O)(=O)Cc3ccccc3)ccc2OC[C@H](C)NC[C@H]1C,-4,x,x,x,x,x
O=C(Cc1ccccc1)N1CC[C@@H]2[C@H]1c1cc(-c3ccccc3)ccc1N[C@@H]2CO,1,x,-18[16.7 µM],x,x,x
